SMILES strings stand for the structures. Entries after “also recorded” stand apart in the source; their conditions may differ.

In one series the target is ckit (Homo sapiens, UniProt P10721). As to the kind of experiment: rhSCF-mediated ckit phosphorylation in CBMCs. In kind it is cell-based. The settings on record: 4 nM rhSCF, 10 min stimulation.
The subject of the next series is CCL2 release from CBMCs. Briefly: rhSCF-induced CCL2 release from MCs. In kind it is cell-based. The settings on record: Homo sapiens, 72 h, read-out: IC50, inhibition of CCL2 release. A digest of the protocol:
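CBMCs stimulated 3 days with 4 nM rhSCF together with test compound, DMSO vehicle, anti-SCF pAb (positive control) or goat IgG isotype. CCL2 in culture supernatants quantified by MesoScale Discovery electrochemiluminescence. Mean (SE) of 3 separate experiments.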

The conditions of series [1]: read-out: maximum plasma concentration achieved at steady state (cmax); 150 mg twice daily dosing; cited from earlier work.
In another series the test system is rat bleomycin model. Briefly: rat bleomycin model of lung fibrosis. The series is classed as in vivo. The settings on record: 60 mg/kg daily oral. A digest of the protocol: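 Male CD rats, 6–8 weeks old, given intratracheal bleomycin sulphate 0.9 U/kg or saline 1 mL/kg under isoflurane on day 0. Test compound 60 mg/kg, or water vehicle, by daily oral gavage on days 0–13. Day 14: Giemsa-stained lung sections counted for MCs per lung area. H&E and Masson's trichrome images analysed for parenchymal tissue density (HDFm). Collagen proportion by trichrome image analysis, 5 sections/animal. n=5–9/group; Kruskal-Wallis.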

Series [2] relates to CBMCs co-cultured with NHLFs. As to the kind of experiment: CBMC:NHLF co-culture, fibroblast-mediated MC survival and fibroblast numbers. In kind it is cell-based, human. Conditions: 10 nM, day 14. A digest of the protocol: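 CBMCs and normal human lung fibroblasts were cultured alone or co-cultured at 1:1 for up to 21 days. Media lacked SCF and IL-6 and held test compound, DMSO vehicle, anti-SCF (67 nM) or goat IgG isotype (67 nM). At each time point, viability dye plus anti-ckit APC staining; viable ckit+ (MC) and ckit− (fibroblast) cells counted in a fixed volume by flow cytometry. Day-14 % inhibition vs isotype/vehicle; 3 experiments, 2 MC donors.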

Series [3] concerns normal human lung fibroblasts (NHLFs). Briefly: bFGF-induced fibroblast proliferation. The settings on record: 100pM bFGF, 48 hours. In kind it is cell-based. A digest of the protocol: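 Normal human lung fibroblasts stimulated 48 h with recombinant human bFGF (100pM) plus test compound or DMSO vehicle. Proliferation measured by 3H-thymidine incorporation (counts per minute). Mean (SE) of three separate experiments.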

For series [4], the system named is cord blood-derived mast cells (CBMCs). Briefly: recombinant SCF-mediated CBMC survival. Conditions: 4 nM rhSCF, 7 days. The series is classed as cell-based, human. A digest of the protocol:
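Cord blood–derived MCs, differentiated from CD133+ precursors, cultured 7 days with 4 nM rhSCF plus test compound or DMSO vehicle. Then stained with viability dye and anti-ckit APC; viable ckit-positive MCs in a fixed volume counted by flow cytometry and compared with control. Mean (SE) of three separate experiments.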

Chain of ckit (P10721 26-976): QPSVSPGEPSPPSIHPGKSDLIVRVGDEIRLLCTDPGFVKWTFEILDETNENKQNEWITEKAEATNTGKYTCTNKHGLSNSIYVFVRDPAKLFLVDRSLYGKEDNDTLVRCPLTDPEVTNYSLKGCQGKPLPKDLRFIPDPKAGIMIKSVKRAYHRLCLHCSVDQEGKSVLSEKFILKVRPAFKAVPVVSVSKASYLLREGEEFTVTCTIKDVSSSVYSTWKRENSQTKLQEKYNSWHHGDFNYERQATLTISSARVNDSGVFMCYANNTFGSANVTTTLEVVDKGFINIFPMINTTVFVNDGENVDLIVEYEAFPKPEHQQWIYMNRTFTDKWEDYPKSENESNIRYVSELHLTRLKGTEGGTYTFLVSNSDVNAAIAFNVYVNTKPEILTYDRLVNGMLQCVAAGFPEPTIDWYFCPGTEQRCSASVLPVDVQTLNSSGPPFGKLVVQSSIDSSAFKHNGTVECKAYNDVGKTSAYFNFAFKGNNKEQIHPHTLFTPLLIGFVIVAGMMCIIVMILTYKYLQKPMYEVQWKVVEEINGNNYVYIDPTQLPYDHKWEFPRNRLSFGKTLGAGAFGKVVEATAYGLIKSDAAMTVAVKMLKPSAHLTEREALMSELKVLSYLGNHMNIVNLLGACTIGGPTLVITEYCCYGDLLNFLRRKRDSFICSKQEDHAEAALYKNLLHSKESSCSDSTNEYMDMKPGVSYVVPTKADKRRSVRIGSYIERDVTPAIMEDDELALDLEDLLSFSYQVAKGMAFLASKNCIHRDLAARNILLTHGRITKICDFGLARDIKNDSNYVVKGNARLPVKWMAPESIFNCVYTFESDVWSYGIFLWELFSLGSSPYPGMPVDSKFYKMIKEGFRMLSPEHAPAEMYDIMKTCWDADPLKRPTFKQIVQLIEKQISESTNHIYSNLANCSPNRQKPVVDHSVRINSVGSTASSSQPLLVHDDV

Take `COC(=O)c1ccc2c(c1)NC(=O)/C2=C(\Nc1ccc(N(C)C(=O)CN2CCN(C)CC2)cc1)c1ccccc1` [nintedanib]: the “extent of inhibition of ckit phosphorylation (in words)” value at ckit is given as “fully inhibited”. Besides, the IC50 in the series with CCL2 release from CBMCs was determined as 12.2 nM. In series [1], the Cmax is 70 nM. Besides, the “effect on bleomycin-induced increase in lung MCs (number per area lung)” value in the series with rat bleomycin model (day 0-13, read-out day 14, 60 mg/kg) is on record as “ablated; also recorded: inhibited”. Further, in the series on rat bleomycin model (day 14), the “effect on collagen (col1a1) mRNA expression in lung” value is “no significant effect” and the “effect on fibronectin (fn1) mRNA expression in lung” value is on record as “no significant effect”. Also, in the series on rat bleomycin model (day 14, 60 mg/kg), the “effect on collagen content by Masson's trichrome (MTC)” value is recorded as “trend towards decreased collagen; also recorded: not statistically significant”; the “effect on histamine levels in lung homogenates” value is “reduction in the levels of histamine in lung homogenates, although this did not reach statistical significance”; the “effect on lung hydroxyproline levels” value is “no significant effect”. In the series with rat bleomycin model (day 14, vs bleomycin vehicle control, 60 mg/kg), the “effect on high tissue density frequency (HDFm) in lung parenchyma” value is “significantly decreased; also recorded: inhibited”. The “effect on fibroblast-mediated MC survival (in words)” value in series [2] is on record as “inhibited survival”.
As for `Cc1ccc(=O)n(-c2ccccc2)c1` [pirfenidone], the “effect on bFGF-mediated fibroblast proliferation (in words)” value in series [3] was “no impact”. In addition, the “effect on rhSCF-mediated MC survival (in words)” value in series [4] was “no impact”.

Usually IC50 stands for the concentration at which inhibition is half-maximal.

The values are drawn from paper PMC7476277 (Thorax, 2020).
